Activity calls are given as the source filed them. No cut-off for these calls is given here.
Experiments:
[1] = biological target: T1, Phosphatidylinositol 4,5-bisphosphate 3-kinase catalytic subunit gamma isoform (Homo sapiens, UniProt P48736); assay: Inhibition of human PI3Kgamma
Target sequence in this assay (P48736 whole entry, canonical isoform): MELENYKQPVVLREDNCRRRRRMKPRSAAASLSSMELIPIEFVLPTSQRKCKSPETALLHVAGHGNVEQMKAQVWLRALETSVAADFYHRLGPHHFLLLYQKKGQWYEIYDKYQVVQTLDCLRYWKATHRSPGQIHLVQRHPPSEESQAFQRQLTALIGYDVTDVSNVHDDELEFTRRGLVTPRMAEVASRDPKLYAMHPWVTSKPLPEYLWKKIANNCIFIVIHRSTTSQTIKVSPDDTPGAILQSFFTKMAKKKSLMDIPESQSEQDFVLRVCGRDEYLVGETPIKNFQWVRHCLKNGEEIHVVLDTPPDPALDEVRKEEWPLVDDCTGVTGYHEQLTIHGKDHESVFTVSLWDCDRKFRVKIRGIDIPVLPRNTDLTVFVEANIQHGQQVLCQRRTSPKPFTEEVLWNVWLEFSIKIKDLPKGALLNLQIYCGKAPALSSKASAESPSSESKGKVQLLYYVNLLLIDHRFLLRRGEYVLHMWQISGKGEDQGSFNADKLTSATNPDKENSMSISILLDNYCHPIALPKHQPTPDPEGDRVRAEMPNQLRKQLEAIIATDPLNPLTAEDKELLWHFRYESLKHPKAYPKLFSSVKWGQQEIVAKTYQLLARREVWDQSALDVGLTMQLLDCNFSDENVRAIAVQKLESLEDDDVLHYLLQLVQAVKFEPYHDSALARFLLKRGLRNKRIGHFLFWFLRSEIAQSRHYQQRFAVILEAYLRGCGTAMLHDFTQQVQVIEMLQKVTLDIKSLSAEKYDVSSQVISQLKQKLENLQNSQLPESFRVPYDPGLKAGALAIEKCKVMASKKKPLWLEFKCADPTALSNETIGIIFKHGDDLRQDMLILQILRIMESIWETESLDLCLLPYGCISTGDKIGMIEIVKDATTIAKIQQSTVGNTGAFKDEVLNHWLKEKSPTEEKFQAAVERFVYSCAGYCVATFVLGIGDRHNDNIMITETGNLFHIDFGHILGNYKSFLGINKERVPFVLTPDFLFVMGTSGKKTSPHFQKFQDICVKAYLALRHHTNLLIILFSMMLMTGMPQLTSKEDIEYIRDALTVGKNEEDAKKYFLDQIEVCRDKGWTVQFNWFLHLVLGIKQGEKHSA

[2] = biological target: Phosphatidylinositol 4,5-bisphosphate 3-kinase catalytic subunit alpha isoform (Homo sapiens, UniProt P42336); assay: Inhibition of human PI3Kalpha
[3] = Dissociation constant, pKa of the compound; type: physicochemical
In short: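 UV-metric titration under argon at 25 ± 0.5 °C. 10 mM DMSO stock diluted into 0.15 M KCl containing 60, 50, 40 or 30 wt% MeOH, with 0.25 mM KH2PO4. Brought to pH 11.0 with 0.5 M KOH, then titrated with 0.5 M HCl to pH 4, at most 0.15 pH unit per step. UV 200-500 nm recorded after each addition; Yasuda-Shedlovsky extrapolation to zero cosolvent.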

[4] = biological target: T1, Phosphatidylinositol 4,5-bisphosphate 3-kinase catalytic subunit gamma isoform; assay: Inhibition of human PI3Kgamma at 1 uM
In short: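 Primary screen of PI3Kγ lipid kinase (SPA, ATP/[γ33P]ATP with PtdIns substrate); percent inhibition at 1 µM compound.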
Target sequence in this assay (P48736 whole entry, looked up, canonical isoform): as the sequence (P48736 whole entry, canonical isoform) above

[5] = system: RAW264.7; assay: Inhibition of C5a-mediated PKB/Akt phosphorylation in mouse Raw264 macrophage; type: functional, cell-based
In short: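 Raw-264 murine macrophages starved 3 h in serum-free medium, pretreated 30 min with inhibitor or DMSO, then stimulated 5 min with 50 nM C5a. Phospho-Ser-473 Akt measured by ELISA. Concentration-response; IC50. Mean ± standard deviation of four independent experiments done in triplicate.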

[6] = system: Mast cell; assay: Inhibition of SCF-induced PKB/Akt phosphorylation in mouse mast cells at 20 uM; type: functional, cell-based
In short: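 Bone marrow mast cells from 4- to 8-week-old wild-type mice, derived ≥4 weeks in 20 ng/mL SCF plus 20 ng/mL IL-3 and confirmed c-kit+ by FACS. Cells at 2.5 × 10^6/mL starved 24 h without SCF/IL-3, preincubated 20 min with compound or 1% DMSO, stimulated 15 min at 37 °C with 20 ng/mL SCF. Fixed in 1.5% paraformaldehyde, permeabilized with 0.2% Triton X-100, phospho-Ser-473 Akt read by FACS.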

[7] = system: THP-1; assay: Inhibition of MCP1-induced PKB/Akt phosphorylation in THP1 cells; type: functional, cell-based; conditions: Homo sapiens
In short: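 THP-1 monocytes starved 3 h in serum-free medium and pretreated with inhibitor or DMSO (15 min in methods; 20 min in figure legend). Stimulated with 100 nM MCP-1/CCL2 for 30 s, or with 50 ng/mL CSF-1 for 5 min. Phospho-Ser-473 and total Akt detected by Western blot and quantified.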

[8] = system: THP-1; assay: Inhibition of MCP1-induced chemotaxis of THP1 cells; type: functional, cell-based; conditions: Homo sapiens
[9] = biological target: T2, Phosphatidylinositol 4,5-bisphosphate 3-kinase catalytic subunit delta isoform (Homo sapiens, UniProt O00329); assay: Inhibition of human PI3Kdelta
T2 sequence (O00329 whole entry): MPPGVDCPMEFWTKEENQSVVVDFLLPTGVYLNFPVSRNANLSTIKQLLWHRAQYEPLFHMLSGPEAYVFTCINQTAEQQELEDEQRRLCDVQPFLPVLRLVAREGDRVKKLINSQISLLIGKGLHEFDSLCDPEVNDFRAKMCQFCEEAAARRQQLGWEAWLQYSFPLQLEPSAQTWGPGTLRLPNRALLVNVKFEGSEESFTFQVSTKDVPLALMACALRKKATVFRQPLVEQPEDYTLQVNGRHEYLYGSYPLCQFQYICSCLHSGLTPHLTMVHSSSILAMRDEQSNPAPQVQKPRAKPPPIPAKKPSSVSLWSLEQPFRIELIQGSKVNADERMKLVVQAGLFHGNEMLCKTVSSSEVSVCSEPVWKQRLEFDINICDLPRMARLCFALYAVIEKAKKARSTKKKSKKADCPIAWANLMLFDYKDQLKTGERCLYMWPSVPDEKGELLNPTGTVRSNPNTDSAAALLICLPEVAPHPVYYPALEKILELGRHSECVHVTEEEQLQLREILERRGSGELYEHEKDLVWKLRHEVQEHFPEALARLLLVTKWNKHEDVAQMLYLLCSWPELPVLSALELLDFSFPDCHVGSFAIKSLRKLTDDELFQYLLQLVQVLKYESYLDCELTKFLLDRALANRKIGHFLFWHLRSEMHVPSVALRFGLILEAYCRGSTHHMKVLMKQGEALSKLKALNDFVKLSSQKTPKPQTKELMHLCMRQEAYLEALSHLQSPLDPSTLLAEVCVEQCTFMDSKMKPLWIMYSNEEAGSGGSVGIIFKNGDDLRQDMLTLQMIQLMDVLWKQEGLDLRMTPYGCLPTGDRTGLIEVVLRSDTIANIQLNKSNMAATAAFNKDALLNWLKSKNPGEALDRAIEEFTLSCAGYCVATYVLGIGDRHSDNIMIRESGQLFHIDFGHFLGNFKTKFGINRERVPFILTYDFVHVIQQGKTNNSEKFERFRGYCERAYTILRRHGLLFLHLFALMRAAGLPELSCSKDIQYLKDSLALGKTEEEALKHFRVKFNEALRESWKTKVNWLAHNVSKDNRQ

[10] = system: THP-1; assay: Inhibition of CSF-1-induced PKB/Akt phosphorylation in THP1 cells; conditions: Homo sapiens
[11] = biological target: Phosphatidylinositol 4,5-bisphosphate 3-kinase catalytic subunit beta isoform (Homo sapiens, UniProt P42338); assay: Inhibition of human PI3Kbeta
Chain of Phosphatidylinositol 4,5-bisphosphate 3-kinase catalytic subunit beta isoform (P42338 whole entry, canonical isoform): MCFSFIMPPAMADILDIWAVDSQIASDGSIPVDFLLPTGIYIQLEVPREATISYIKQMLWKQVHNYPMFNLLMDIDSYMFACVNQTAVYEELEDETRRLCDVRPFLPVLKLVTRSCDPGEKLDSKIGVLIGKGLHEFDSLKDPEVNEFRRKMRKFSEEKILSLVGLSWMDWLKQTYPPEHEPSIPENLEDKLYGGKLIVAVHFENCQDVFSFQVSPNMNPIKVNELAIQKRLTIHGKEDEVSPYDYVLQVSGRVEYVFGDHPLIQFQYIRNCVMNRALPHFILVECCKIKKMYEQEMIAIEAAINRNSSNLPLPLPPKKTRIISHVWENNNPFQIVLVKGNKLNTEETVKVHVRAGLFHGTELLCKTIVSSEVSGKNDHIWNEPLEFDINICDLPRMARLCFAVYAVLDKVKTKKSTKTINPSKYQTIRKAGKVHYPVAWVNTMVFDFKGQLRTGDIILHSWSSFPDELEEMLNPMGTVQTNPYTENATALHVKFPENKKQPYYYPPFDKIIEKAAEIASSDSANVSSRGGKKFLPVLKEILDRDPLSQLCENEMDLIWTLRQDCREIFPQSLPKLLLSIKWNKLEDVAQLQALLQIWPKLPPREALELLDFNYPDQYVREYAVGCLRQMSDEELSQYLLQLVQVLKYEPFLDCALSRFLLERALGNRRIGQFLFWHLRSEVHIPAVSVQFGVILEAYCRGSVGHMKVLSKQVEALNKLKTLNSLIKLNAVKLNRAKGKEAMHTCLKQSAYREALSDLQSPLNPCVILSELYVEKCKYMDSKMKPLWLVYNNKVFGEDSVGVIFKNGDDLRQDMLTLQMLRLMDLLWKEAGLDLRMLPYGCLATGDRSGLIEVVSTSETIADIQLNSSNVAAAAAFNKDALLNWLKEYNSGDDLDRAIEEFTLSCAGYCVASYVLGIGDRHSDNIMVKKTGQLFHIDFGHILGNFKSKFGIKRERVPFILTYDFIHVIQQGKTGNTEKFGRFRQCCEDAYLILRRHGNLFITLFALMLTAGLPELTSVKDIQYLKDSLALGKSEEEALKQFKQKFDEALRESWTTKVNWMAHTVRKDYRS

Chain of Phosphatidylinositol 4,5-bisphosphate 3-kinase catalytic subunit alpha isoform (P42336 whole entry, canonical isoform): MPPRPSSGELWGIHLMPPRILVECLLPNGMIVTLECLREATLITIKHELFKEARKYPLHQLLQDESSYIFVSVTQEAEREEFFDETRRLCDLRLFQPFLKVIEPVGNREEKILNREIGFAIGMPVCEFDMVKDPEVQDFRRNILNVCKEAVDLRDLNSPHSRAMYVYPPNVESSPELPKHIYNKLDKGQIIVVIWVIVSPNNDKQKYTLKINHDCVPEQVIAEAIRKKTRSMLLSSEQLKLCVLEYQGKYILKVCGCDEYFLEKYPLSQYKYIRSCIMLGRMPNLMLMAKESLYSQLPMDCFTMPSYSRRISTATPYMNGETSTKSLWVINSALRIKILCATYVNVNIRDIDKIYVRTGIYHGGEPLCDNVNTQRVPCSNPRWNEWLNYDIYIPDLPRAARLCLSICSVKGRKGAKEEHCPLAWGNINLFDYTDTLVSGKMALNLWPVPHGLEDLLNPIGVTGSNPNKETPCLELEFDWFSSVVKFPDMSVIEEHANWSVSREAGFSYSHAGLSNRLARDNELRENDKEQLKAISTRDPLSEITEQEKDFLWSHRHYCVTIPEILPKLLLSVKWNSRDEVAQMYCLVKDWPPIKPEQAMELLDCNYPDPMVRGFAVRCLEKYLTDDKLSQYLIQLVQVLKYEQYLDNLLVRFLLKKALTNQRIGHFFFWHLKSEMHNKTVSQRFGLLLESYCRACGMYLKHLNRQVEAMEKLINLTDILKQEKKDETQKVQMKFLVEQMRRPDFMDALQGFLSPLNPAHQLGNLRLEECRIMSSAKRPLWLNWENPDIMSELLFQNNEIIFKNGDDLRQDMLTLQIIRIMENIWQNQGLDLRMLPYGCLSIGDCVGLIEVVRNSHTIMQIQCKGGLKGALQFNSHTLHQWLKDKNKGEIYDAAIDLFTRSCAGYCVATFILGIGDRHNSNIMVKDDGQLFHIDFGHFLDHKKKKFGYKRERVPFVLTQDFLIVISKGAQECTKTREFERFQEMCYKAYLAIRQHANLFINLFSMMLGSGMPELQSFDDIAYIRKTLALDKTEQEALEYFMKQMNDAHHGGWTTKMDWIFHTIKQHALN

Compound | IC50 [1] [nM] | IC50 [2] [nM] | further results
O=C1NC(=O)/C(=C/c2ccc(-c3cccnc3)o2)S1 | 950 | 630 | 
O=C1NC(=O)/C(=C/c2ccc(-c3ccc(F)cc3F)o2)S1 | 3800 |  | 
O=C1NC(=O)/C(=C/c2ccc(-c3ccc([N+](=O)[O-])o3)o2)S1 | 20000 |  | 
COc1cc(F)ccc1-c1ccc(/C=C2\SC(=O)NC2=O)o1 |  |  | inhibition [4]: 11%
O=C1NC(=O)/C(=C/c2ccc(-c3cc(OC(F)(F)F)ccc3O)o2)S1 | 56 | 600 | IC50 [5]: 880 nM; pKa [3]: 8.7
O=C1NC(=O)/C(=C/c2ccc(-c3ccc4c(c3)OCO4)o2)S1 | 20000 | 20000 | 
O=C1NC(=S)S/C1=C\c1ccc(-c2cccc(C(=O)O)c2)o1 | 920 | > 20000 | 
N#Cc1ccc(O)c(-c2ccc(/C=C3\SC(=O)NC3=O)o2)c1 | 40 | 220 | pKa [3]: 7.3
O=C1NC(=S)S/C1=C\c1ccc(-c2cc([N+](=O)[O-])ccc2O)o1 | 200 | 600 | 
O=c1cc(N2CCOCC2)oc2c(-c3ccccc3)cccc12 [LY-294002] |  |  | IC50 [5]: 10000 nM; Activity [6]: Active; IC50 [7]: 1650 nM; IC50 [8]: 37000 nM; IC50 [9]: 1330 nM; IC50 [10]: 1010 nM
O=C1NC(=O)/C(=C/c2ccc(-c3ccccc3O)s2)S1 |  |  | inhibition [4]: 27%
O=C1NC(=O)/C(=C/c2ccc(-c3ccc(O)cc3)o2)S1 | 380 | 3600 | 
O=C1NC(=S)S/C1=C\c1ccc(-c2ccc([N+](=O)[O-])cc2Br)o1 | 3600 |  | 
COC(=O)c1ccccc1-c1ccc(/C=C2\SC(=O)NC2=O)o1 |  |  | inhibition [4]: 2%
O=C1NC(=O)/C(=C/c2ccc(-c3ccoc3)o2)S1 | 840 |  | 
O=C1NC(=O)/C(=C/c2ccc(-c3ccccc3C(=O)O)o2)S1 |  |  | inhibition [4]: 4%
COc1ccccc1-c1ccc(/C=C2\SC(=O)NC2=O)o1 |  |  | inhibition [4]: 44%
O=C1NC(=O)/C(=C/c2ccc(-c3cccc([N+](=O)[O-])c3)o2)S1 |  |  | inhibition [4]: 24%
O=C1NC(=O)/C(=C/c2ccc(-c3ccc(F)cc3O)s2)S1 |  |  | inhibition [4]: 4%
O=C(O)Cc1cccc(-c2ccc(/C=C3\SC(=O)NC3=O)o2)c1 |  |  | inhibition [4]: 15%
COc1cccc(-c2ccc(/C=C3\SC(=O)NC3=O)o2)c1 | 2600 |  | 
O=C(O)Cc1ccccc1-c1ccc(/C=C2\SC(=O)NC2=O)o1 |  |  | inhibition [4]: 12%
CC(=O)Nc1ccccc1-c1ccc(/C=C2\SC(=O)NC2=O)o1 |  |  | inhibition [4]: 24%
O=C1NC(=O)/C(=C/c2ccc(-c3cccc4cccnc34)o2)S1 |  |  | inhibition [4]: 17%
Nc1ccc([N+](=O)[O-])cc1-c1ccc(/C=C2\SC(=O)NC2=O)o1 |  |  | inhibition [4]: 18%
O=C1NC(=O)/C(=C/c2ccc(-c3cc(F)cc(F)c3O)s2)S1 | 29 | 340 | IC50 [5]: 1390 nM

More lines, main results first:

IC50 [1] [nM] | IC50 [2] [nM] | Compound | further results
4300 |  | O=C1NC(=O)/C(=C/c2ccc(-c3cccc(C(=O)O)c3)o2)S1 | 
530 | 1350 | O=C1NC(=O)/C(=C/c2ccc(-c3cc(C(=O)O)ccc3O)o2)S1 | pKa [3]: 8.6
260 | 1000 | O=C1NC(=O)/C(=C/c2ccc(-c3ccc(O)cc3F)o2)S1 | 
20000 |  | O=C1NC(=O)/C(=C/c2ccc(-c3ccccc3Cl)o2)S1 | 
80 | 1250 | O=C1NC(=O)/C(=C/c2ccc(-c3cccc([N+](=O)[O-])c3O)o2)S1 | 
20000 |  | O=C1NC(=O)/C(=C/c2ccc(-c3ccccc3)o2)S1 | 
1200 |  | O=C1NC(=O)/C(=C/c2ccc(-c3ccccc3F)o2)S1 | 
29 | 210 | COC(=O)c1ccc(-c2ccc(/C=C3\SC(=O)NC3=O)o2)c(O)c1 | IC50 [5]: 720 nM; pKa [3]: 8.7
13500 |  | COC(=O)c1cccc(-c2ccc(/C=C3\SC(=O)NC3=O)o2)c1 | 
39 | 500 | Cc1ccc(O)c(-c2ccc(/C=C3\SC(=O)NC3=O)o2)c1 | IC50 [5]: 1060 nM; pKa [3]: 9.7
20 | 190 | O=C1NC(=O)/C(=C/c2ccc(-c3ccc(O)cc3O)o2)S1 | IC50 [5]: 3490 nM; pKa [3]: 8.7
110 | 185 | O=C1NC(=O)/C(=C/c2ccc(-c3ccccn3)o2)S1 | IC50 [5]: 3650 nM
30 | 330 | O=C1NC(=O)/C(=C/c2ccc(-c3ccccc3O)o2)S1 | IC50 [5]: 810 nM; pKa [3]: 9.5; IC50 [11]: 20000 nM; IC50 [9]: > 5000 nM
290 | 1800 | O=C1NC(=O)/C(=C/c2ccc(-c3cccc(O)c3)o2)S1 | 
37 | 455 | O=C1NC(=O)/C(=C/c2ccc(-c3cc(F)ccc3O)o2)S1 | IC50 [5]: 1710 nM; pKa [3]: 9.1
43 | 545 | O=C1NC(=O)/C(=C/c2ccc(-c3cc(Cl)ccc3O)o2)S1 | pKa [3]: 8.9
20 | 100 | O=C1NC(=O)/C(=C/c2ccc(-c3cc(O)ccc3O)o2)S1 | 

Source: ChEMBL document CHEMBL1138050, “Furan-2-ylmethylene thiazolidinediones as novel, potent, and selective inhibitors of phosphoinositide 3-kinase gamma” (J Med Chem, 2006)
